The values below come from ChEMBL document CHEMBL3822380, “Simple avarone mimetics as selective agents against multidrug resistant cancer cells” (Eur J Med Chem, 2016).

The subject of data set [1] is Micrococcus luteus. Nature of the data set: Antibacterial activity against Micrococcus luteus ATCC 10240 by broth microdilution method. Type of data set: functional. A digest of the protocol:
(§1)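 Broth microdilution per NCCLS. Compounds dissolved in DMSO as 10 mg/mL stock, diluted in Mueller Hinton broth (bacteria) or Sabouraud dextrose broth (fungi). Amikacin served as the positive control for bacteria and nystatin for fungi.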

In data set [2] the test system is NCI-H460. Description: Cytotoxicity against human NCI-H460 cells after 72 hrs by MTT assay. Type of data set: functional, cell-based. The note with it: NCI-H460, 72 h. A digest of the protocol: (§2)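 Seeding in 96-well plates at 1000 (NCI-H460), 2000 (NCI-H460/R) or 4000 (HaCaT) cells/well, treated after 24 h for 72 h. MTT at 0.4 mg/mL final, 4 h at 37 °C. Formazan dissolved in DMSO, absorbance read at 540 nm. Inhibition % = (1 − A treated/A untreated)×100. IC30 and IC50 obtained by linear regression.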
(In general: Formazan colour is commonly taken as a measure of viable cells.)

The test system of the next data set is Escherichia coli. Nature of the data set: Antibacterial activity against Escherichia coli ATCC 25922 by broth microdilution method. Type of data set: functional. In outline:
as §1
(In general: In broth dilution the organism is exposed to a series of concentrations in liquid medium.)

The next data set deals with Bacillus spizizenii. Description: Antibacterial activity against Bacillus subtilis ATCC 6633 by broth microdilution method. Type of data set: functional. In outline: as §1
The nature of data set [3]: Selectivity ratio of IC30/IC50 for human HaCaT cells to IC30/IC50 for human NCI-H460 cells. The note with it: HaCaT cells versus NCI-H460 cells. Type of data set: ADME, cell-based. A digest of the protocol:
(§3)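 Fold threshold of 1.5 used to call selectivity to cancer cells, resistance, or selectivity to MDR cells.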

The next data set has as its system Kocuria rhizophila. Nature of the data set: Antibacterial activity against Kocuria rhizophila ATCC 9341 by broth microdilution method. Type of data set: functional. The note with it: DC2201. In outline: as §1
Data set [4] deals with NCI-H460. Nature of the data set: Cytotoxicity against multidrug resistant human NCI-H460 cells after 72 hrs by MTT assay. The note with it: NCI-H460, 72 h. Type of data set: functional, cell-based. A digest of the protocol: as §2
The test system of the next data set is Proteus hauseri. Nature of the data set: Antibacterial activity against Proteus hauseri ATCC 13315 by broth microdilution method. Type of data set: functional. A digest of the protocol:
as §1

The next data set concerns Pseudomonas aeruginosa. Nature of the data set: Antibacterial activity against Pseudomonas aeruginosa ATCC 9027 by broth microdilution method. Type of data set: functional. In outline:
as §1

The test system of data set [5] is HaCaT. Nature of the data set: Cytotoxicity against human HaCaT cells after 72 hrs by MTT assay. As to conditions: for IC50: Homo sapiens, HaCaT; for IC30: human, hacat. Type of data set: cell-based. A digest of the protocol: as §2
A further data set concerns Staphylococcus aureus. Description: Antibacterial activity against Staphylococcus aureus ATCC 6538 by broth microdilution method. Type of data set: functional. In outline: as §1
Data set [6] is described as follows: Selectivity ratio of IC30/IC50 for human HaCaT cells to IC30/IC50 for multidrug resistant human NCI-H460 cells. The note with it: HaCaT cells versus multidrug resistant NCI-H460 cells. Type of data set: ADME, cell-based. In outline: as §3
A further data set has as its system Salmonella enteritidis. Description: Antibacterial activity against Salmonella enterica subsp. enterica serovar Enteritidis ATCC 13076 by broth microdilution method. Type of data set: functional. A digest of the protocol:
as §1

Data set [7] has as its system NCI-H460. Description: Selectivity ratio of IC30/IC50 for human NCI-H460 cells to IC30/IC50 for multidrug resistant human NCI-H460 cells. Type of data set: functional. A digest of the protocol:
as §3

Data set [8] concerns Micrococcus luteus. Description: Antibacterial activity against Micrococcus luteus ATCC 4698 by broth microdilution method. Type of data set: functional. As to conditions: NCTC 2665. In outline: as §1
Another data set deals with Clostridium sporogenes. Nature of the data set: Antibacterial activity against Clostridium sporogenes ATCC 19404 by broth microdilution method. Type of data set: functional. In outline: as §1
For data set [9], the system named is NCI-H460. Nature of the data set: Induction of apoptosis in multidrug resistant human NCI-H460 cells assessed as live cells at 25 uM after 72 hrs by annexin-V/propidium iodide staining-based flow cytometric analysis (reference value: 96.4%). Type of data set: functional. In general terms: A flow cytometer gives signals particle by particle.
In data set [10] the test system is NCI-H460. Nature of the data set: Induction of apoptosis in human NCI-H460 cells assessed as late apoptotic/necrotic cells at 25 uM after 72 hrs by annexin-V/propidium iodide staining-based flow cytometric analysis (reference value: 0.2%). Type of data set: functional.
Data set [11] relates to NCI-H460. Description: Induction of apoptosis in multidrug resistant human NCI-H460 cells assessed as late apoptotic/necrotic cells at 25 uM after 72 hrs by annexin-V/propidium iodide staining-based flow cytometric analysis (reference value: 1%). Type of data set: functional.
Data set [12] relates to NCI-H460. Nature of the data set: Induction of apoptosis in multidrug resistant human NCI-H460 cells assessed as early apoptotic cells at 25 uM after 72 hrs by annexin-V/propidium iodide staining-based flow cytometric analysis (reference value: 1.1%). Type of data set: functional.
The subject of data set [13] is NCI-H460. Description: Induction of apoptosis in multidrug resistant human NCI-H460 cells assessed as dead cells at 25 uM after 72 hrs by annexin-V/propidium iodide staining-based flow cytometric analysis (reference value: 1.5%). Type of data set: functional.
Data set [14] is described as follows: Induction of apoptosis in human HaCaT cells assessed as live cells at 25 uM after 72 hrs by annexin-V/propidium iodide staining-based flow cytometric analysis (reference value: 96.8%). As to conditions: read-out: Activity. Type of data set: cell-based.
Data set [15] relates to HaCaT. Description: Induction of apoptosis in human HaCaT cells assessed as late apoptotic/necrotic cells at 25 uM after 72 hrs by annexin-V/propidium iodide staining-based flow cytometric analysis (reference value: 0.2%). Type of data set: cell-based.
Data set [16] concerns NCI-H460. Description: Induction of apoptosis in human NCI-H460 cells assessed as early apoptotic cells at 25 uM after 72 hrs by annexin-V/propidium iodide staining-based flow cytometric analysis (reference value: 0.3%). Type of data set: functional.
For data set [17], the system named is HaCaT. Description: Induction of apoptosis in human HaCaT cells assessed as dead cells at 25 uM after 72 hrs by annexin-V/propidium iodide staining-based flow cytometric analysis (reference value: 2.8%). Type of data set: cell-based.
Data set [18] relates to NCI-H460. Nature of the data set: Induction of apoptosis in human NCI-H460 cells assessed as dead cells at 25 uM after 72 hrs by annexin-V/propidium iodide staining-based flow cytometric analysis (reference value: 1.2%). Type of data set: functional.
For data set [19], the system named is NCI-H460. Nature of the data set: Induction of apoptosis in human NCI-H460 cells assessed as live cells at 25 uM after 72 hrs by annexin-V/propidium iodide staining-based flow cytometric analysis (reference value: 98.3%). Type of data set: functional.
Data set [20] deals with NCI-H460. Nature of the data set: Induction of superoxide anion generation in multidrug resistant human NCI-H460 cells at 25 uM after 72 hrs by DHE staining-based flow cytometric analysis relative to control. Type of data set: functional, cell-based. In outline: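 Seeded as for cell death (50,000 or 100,000 cells/well), treated 72 h at 25 µM, with CDDP 5 µM as control. Adherent cells trypsinized and loaded with 1 µM DHE for 30 min at 37 °C in the dark, then washed twice in PBS. Flow cytometry at ex 488/em 585 nm (FL2-H). Mean fluorescence intensity corrected for autofluorescence and compared with untreated control.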

Data set [21] relates to HaCaT. Description: Induction of apoptosis in human HaCaT cells assessed as early apoptotic cells at 25 uM after 72 hrs by annexin-V/propidium iodide staining-based flow cytometric analysis (reference value: 0.2%). Type of data set: cell-based.

Converted amounts (≈) assume the structure as drawn. The source made the active and inactive calls. Bounds are passed on as bounds.

A word on the MIC: it is the lowest concentration that inhibits growth of the organism. A higher MIC goes with weaker potency. One may read the IC30 as the concentration needed for an effect of 30%. The low end stands for an effect from little substance, the high end for a need for much substance. The IC50 is the point on the concentration scale where inhibition reaches its midpoint. A high value points to weaker potency in that assay. As to `CC(C)(C)C1=CC(=O)C(NCc2ccccc2)=CC1=O`, the MIC with Micrococcus luteus [1] was 18 µM (≈ 4.85 µg/mL); in the data set with Escherichia coli, 36 µM (≈ 9.7 µg/mL); in the data set on Bacillus spizizenii, 4650 µM (≈ 1250 µg/mL); in the data set on Kocuria rhizophila, 4650 µM (≈ 1250 µg/mL); in the data set with Proteus hauseri, 2320 µM (≈ 626 µg/mL); against Pseudomonas aeruginosa, 4650 µM (≈ 1250 µg/mL). The MIC turned out to be 72 µM (≈ 19.4 µg/mL) against Staphylococcus aureus, 4650 µM (≈ 1250 µg/mL) in the data set on Salmonella enteritidis, 2320 µM (≈ 626 µg/mL) against Micrococcus luteus [8] and 2320 µM (≈ 626 µg/mL) against Clostridium sporogenes. The IC30 in the data set with NCI-H460 [2] turned out to be 13 µM; with NCI-H460 [4], 5 µM; in the data set on HaCaT [5], 12 µM. For the same molecule, the IC50 in the data set with NCI-H460 [2] came to 19 µM; in the data set on NCI-H460 [4] it was 15 µM; in the data set with HaCaT [5] it was 28 µM. Further, the selectivity ratio is at most 1.5 in data set [3], at most 1.5 in data set [6] and “<=1.5” with NCI-H460 [7].
Regarding `CC1=CCC[C@H]2[C@](C)(CC3=CC(=O)C(NCCc4ccccc4)=CC3=O)[C@@H](C)CC[C@]12C`, the IC30 in the data set on NCI-H460 [2] amounted to 75 µM; in the data set on NCI-H460 [4], 10 µM; in the data set with HaCaT [5], 76 µM. In addition, the IC50 in the data set with NCI-H460 [2] is above 100 µM; with NCI-H460 [4], 91 µM; in the data set with HaCaT [5] it was above 100 µM. Further, the Activity is recorded as 94.9% in the data set on NCI-H460 [9]; 0.5% with NCI-H460 [10]; 0.6% in the data set on NCI-H460 [11]; 0.4% in the data set on NCI-H460 [12]; 4.1% with NCI-H460 [13]; 1% with HaCaT [15]. Moreover, the Activity came out at 0.3% in the data set on NCI-H460 [16]; 9.2% in the data set with HaCaT [17]; 7.2% in the data set with NCI-H460 [18]; 92% in the data set with NCI-H460 [19]; 0.3% in the data set with HaCaT [21]. Also, the figures for the selectivity ratio (in data set [3]; in [6]; in the data set with NCI-H460 [7]) were at most 1.5, at most 1.5 and “<=1.5”, respectively. Moreover, the viability at 72 h, 25 µM in data set [14] came out at 89.5%. In the data set on NCI-H460 [20], the outcome was inactive.
`CCCCNC1=CC(=O)C(C[C@]2(C)[C@@H](C)CC[C@]3(C)C(C)=CCC[C@@H]23)=CC1=O`: the values for the IC30 in the data set with NCI-H460 [2], in the data set with NCI-H460 [4] and with HaCaT [5] were 91 µM, 24 µM and 86 µM, respectively. Moreover, the IC50 in the data set with NCI-H460 [2], in the data set with NCI-H460 [4] and with HaCaT [5] was above 100 µM each time. The values for the selectivity ratio (in [3]; in data set [6]; in the data set with NCI-H460 [7]) were at most 1.5, at most 1.5 and “<=1.5”, respectively.
